Measurements reported in ChEMBL document CHEMBL4689842, “EUbOPEN Chemogenomics Library wave 1” (2021).
“And” between values parts separate entries of the source, which are not always exact repeats. Equal values may be shown once.

Tested on: HEK-293T
Assay: Multiplex assay against HEK293T;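 for Population Tubulin-Different-Phenotype (%): share of the cells with healthy nuclei that show this phenotype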
Assay type: toxicity, cell-based
Settings: human
Procedure, shortened: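 Live cells were stained at seeding with Hoechst33342, BioTracker Green Microtubule Cytoskeleton Dye, MitoTracker Red and Annexin V Alexa Fluor 680, then imaged on a CQ1 microscope at 37°C and 5% CO2 after compound addition. CellPathfinder machine-learning gating split cells into Hoechst high-intensity objects or normal cells. Normal cells were split into healthy, pyknosed or fragmented nuclei, and pyknosed cells into mitotic or apoptotic. Tubulin, mitochondrial-mass and membrane-permeability phenotypes are per cents of healthy-nucleus cells.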

[1] = 12 h, 1 µM, compound concentration 1 uM, replicate 1
[2] = 12 h, 1 µM, compound concentration 1 uM, replicate 2
[3] = 12 h, 10 µM, compound concentration 10 uM, replicate 1
[4] = 12 h, 10 µM, compound concentration 10 uM, replicate 2
[5] = 24 h, 1 µM, compound concentration 1 uM, replicate 1
[6] = 24 h, 1 µM, compound concentration 1 uM, replicate 2
[7] = 24 h, 10 µM, compound concentration 10 uM, replicate 1
[8] = 24 h, 10 µM, compound concentration 10 uM, replicate 2
[9] = 48 h, 1 µM, compound concentration 1 uM, replicate 1
[10] = 48 h, 1 µM, compound concentration 1 uM, replicate 2
[11] = 48 h, 10 µM, compound concentration 10 uM, replicate 1
[12] = 48 h, 10 µM, compound concentration 10 uM, replicate 2

## O=C(NCCCC1CCCCC1)c1ccc(CNC(=O)c2cnn(-c3ccccc3)c2C(F)(F)F)cc1 [SR-321]
[1]
  Population Apoptotic (%): 40% and 29% and 42%
  Population Fragmented Nuclei (%): 15% [middle of 4 runs]
  Population Healthy Nuclei (%): 31% and 37% and 67%
  Population Hoechst High Intensity Objects (%): 14% [middle of 4 runs]
  Population Membrane Permeable-Phenotype (%): 2% and 0% and 3%
  Population Mitotic Cells (%): 59% and 70% and 57%
  Population Normal (%): 85% and 83% and 90% and 88%
  Total Cell Count: 312 [middle of 4 runs]
[2]
  Population Apoptotic (%): 10% [middle of 4 runs]
  Population Fragmented Nuclei (%): 6% [middle of 4 runs]
  Population Healthy Nuclei (%): 42% [middle of 4 runs]
  Population Hoechst High Intensity Objects (%): 3% and 2% and 5%
  Population Membrane Permeable-Phenotype (%): 10% and 8% and 1%
  Population Mitochondria Different-Phenotype (%): 10% and 19% and 7%
  Population Mitotic Cells (%): 85% and 90% and 89% and 92%
  Population Normal (%): 96% and 97% and 94%
[3]
  Population Apoptotic (%): 50% [middle of 4 runs]
  Population Fragmented Nuclei (%): 16% [middle of 4 runs]
  Population Hoechst High Intensity Objects (%): 17% [middle of 4 runs]
  Population Membrane Permeable-Phenotype (%): 6% and 2% and 4%
  Population Mitotic Cells (%): 60% [middle of 4 runs]
  Population Normal (%): 86% and 81% and 82% and 89%
  Total Cell Count: 302 [middle of 4 runs]
[4]
  Population Healthy Nuclei (%): 38% [middle of 4 runs]
  Population Hoechst High Intensity Objects (%): 4% and 2% and 3%
  Population Membrane Permeable-Phenotype (%): 5% and 3% and 0%
  Population Mitotic Cells (%): 86% [middle of 4 runs]
  Population Normal (%): 95% and 97% and 96%
  Population Tubulin-Different-Phenotype (%): 32% [middle of 4 runs]
[5]
  Population Fragmented Nuclei (%): 13% [middle of 4 runs]
  Population Healthy Nuclei (%): 42% and 36% and 81%
  Population Hoechst High Intensity Objects (%): 15% [middle of 4 runs]
  Population Membrane Permeable-Phenotype (%): 2% [middle of 4 runs]
  Population Mitotic Cells (%): 59% and 54% and 58% and 86%
  Population Normal (%): 87% and 83% and 84% and 93%
  Total Cell Count: 361 [middle of 4 runs]
[6]
  Population Healthy Nuclei (%): 65% [middle of 4 runs]
  Population Hoechst High Intensity Objects (%): 2% and 3%
  Population Membrane Permeable-Phenotype (%): 11% [middle of 4 runs]
  Population Mitotic Cells (%): 82% and 89% and 94%
  Population Normal (%): 97% and 96%
  Population Tubulin-Different-Phenotype (%): 20% [middle of 4 runs]
[7]
  Population Apoptotic (%): 57% [middle of 4 runs]
  Population Fragmented Nuclei (%): 16% and 19% and 18%
  Population Membrane Permeable-Phenotype (%): 0% and 4% and 6%
  Population Mitotic Cells (%): 53% [middle of 4 runs]
  Population Normal (%): 81% and 80% and 85% and 93%
  Population Tubulin-Different-Phenotype (%): 59% and 53% and 26%
[8]
  Population Healthy Nuclei (%): 55% [middle of 4 runs]
  Population Hoechst High Intensity Objects (%): 3% and 4%
  Population Mitotic Cells (%): 73% and 81% and 95%
  Population Normal (%): 96% and 95%
  Population Tubulin-Different-Phenotype (%): 44% [middle of 4 runs]
[9]
  Population Apoptotic (%): 41% and 50% and 34%
  Population Fragmented Nuclei (%): 14% and 21% and 17%
  Population Healthy Nuclei (%): 34% and 40%
  Population Hoechst High Intensity Objects (%): 14% and 20%
  Population Membrane Permeable-Phenotype (%): 4% and 2%
  Population Mitochondria Different-Phenotype (%): 31% and 29%
  Population Mitotic Cells (%): 58% and 49% and 65%
  Population Normal (%): 85% and 79%
  Population Pyknosed Nuclei (%): 50% and 38% and 42%
  Population Tubulin-Different-Phenotype (%): 27% and 29%
  Total Cell Count: 401 and 332 and 411
[10]
  Population Apoptotic (%): 9% and 8% and 13%
  Population Fragmented Nuclei (%): 6% and 5%
  Population Healthy Nuclei (%): 79% and 76% and 82%
  Population Hoechst High Intensity Objects (%): 3% and 5%
  Population Membrane Permeable-Phenotype (%): 8% and 6%
  Population Mitochondria Different-Phenotype (%): 3% and 7% and 6%
  Population Mitotic Cells (%): 90% and 91% and 86%
  Population Normal (%): 96% and 94%
  Population Pyknosed Nuclei (%): 13% and 17% and 11%
  Population Tubulin-Different-Phenotype (%): 18% and 22% and 15%
  Total Cell Count: 377 and 459 and 394
[11]
  Population Apoptotic (%): 48% and 63% and 54%
  Population Fragmented Nuclei (%): 23% and 25%
  Population Healthy Nuclei (%): 28% and 27% and 18%
  Population Hoechst High Intensity Objects (%): 19% and 20% and 16%
  Population Membrane Permeable-Phenotype (%): 0% and 1%
  Population Mitochondria Different-Phenotype (%): 73% and 83%
  Population Mitotic Cells (%): 51% and 36% and 45%
  Population Normal (%): 80% and 79% and 83%
  Population Pyknosed Nuclei (%): 47% and 48% and 56%
  Population Tubulin-Different-Phenotype (%): 32% and 59%
  Total Cell Count: 274 and 281 and 324
[12]
  Population Apoptotic (%): 30% and 26% and 20%
  Population Fragmented Nuclei (%): 6% and 5% and 8%
  Population Healthy Nuclei (%): 78% and 75% and 74%
  Population Hoechst High Intensity Objects (%): 3% and 2%
  Population Membrane Permeable-Phenotype (%): 5% and 2%
  Population Mitochondria Different-Phenotype (%): 27% and 41% and 31%
  Population Mitotic Cells (%): 69% and 73% and 79%
  Population Normal (%): 96% and 97%
  Population Pyknosed Nuclei (%): 15% and 19% and 17%
  Population Tubulin-Different-Phenotype (%): 50% and 52% and 49%
  Total Cell Count: 396 and 327 and 349

## Cc1nc(-c2cn3c(n2)-c2ccc(-c4cnn(C(C)(C)C(N)=O)c4)cc2OCC3)n(C(C)C)n1 [TASELISIB]
[1]
  Population Apoptotic (%): 21%
  Population Fragmented Nuclei (%): 14%
  Population Healthy Nuclei (%): 44%
  Population Hoechst High Intensity Objects (%): 22%
  Population Membrane Permeable-Phenotype (%): 4%
  Population Mitochondria Different-Phenotype (%): 12%
  Population Mitotic Cells (%): 78%
  Population Normal (%): 77%
  Population Pyknosed Nuclei (%): 41%
  Population Tubulin-Different-Phenotype (%): 9%
  Total Cell Count: 548
[2]
  Population Apoptotic (%): 17%
  Population Fragmented Nuclei (%): 2%
  Population Healthy Nuclei (%): 80%
  Population Hoechst High Intensity Objects (%): 7%
  Population Membrane Permeable-Phenotype (%): 0%
  Population Mitochondria Different-Phenotype (%): 28%
  Population Mitotic Cells (%): 82%
  Population Normal (%): 92%
  Population Pyknosed Nuclei (%): 16%
  Population Tubulin-Different-Phenotype (%): 13%
  Total Cell Count: 803
[3]
  Population Apoptotic (%): 17%
  Population Fragmented Nuclei (%): 17%
  Population Healthy Nuclei (%): 49%
  Population Hoechst High Intensity Objects (%): 12%
  Population Membrane Permeable-Phenotype (%): 3%
  Population Mitochondria Different-Phenotype (%): 8%
  Population Mitotic Cells (%): 82%
  Population Normal (%): 87%
  Population Pyknosed Nuclei (%): 32%
  Population Tubulin-Different-Phenotype (%): 6%
  Total Cell Count: 507
[4]
  Population Apoptotic (%): 11%
  Population Fragmented Nuclei (%): 8%
  Population Healthy Nuclei (%): 86%
  Population Hoechst High Intensity Objects (%): 3%
  Population Membrane Permeable-Phenotype (%): 1%
  Population Mitochondria Different-Phenotype (%): 11%
  Population Mitotic Cells (%): 88%
  Population Normal (%): 96%
  Population Pyknosed Nuclei (%): 4%
  Population Tubulin-Different-Phenotype (%): 10%
  Total Cell Count: 1692
[5]
  Population Apoptotic (%): 24%
  Population Fragmented Nuclei (%): 16%
  Population Healthy Nuclei (%): 53%
  Population Hoechst High Intensity Objects (%): 17%
  Population Membrane Permeable-Phenotype (%): 3%
  Population Mitochondria Different-Phenotype (%): 15%
  Population Mitotic Cells (%): 75%
  Population Normal (%): 82%
  Population Pyknosed Nuclei (%): 30%
  Population Tubulin-Different-Phenotype (%): 18%
  Total Cell Count: 507
[6]
  Population Apoptotic (%): 20%
  Population Fragmented Nuclei (%): 4%
  Population Healthy Nuclei (%): 84%
  Population Hoechst High Intensity Objects (%): 10%
  Population Membrane Permeable-Phenotype (%): 1%
  Population Mitochondria Different-Phenotype (%): 20%
  Population Mitotic Cells (%): 79%
  Population Normal (%): 89%
  Population Pyknosed Nuclei (%): 11%
  Population Tubulin-Different-Phenotype (%): 39%
  Total Cell Count: 810
[7]
  Population Apoptotic (%): 27%
  Population Fragmented Nuclei (%): 13%
  Population Healthy Nuclei (%): 66%
  Population Hoechst High Intensity Objects (%): 8%
  Population Membrane Permeable-Phenotype (%): 12%
  Population Mitochondria Different-Phenotype (%): 5%
  Population Mitotic Cells (%): 72%
  Population Normal (%): 91%
  Population Pyknosed Nuclei (%): 19%
  Population Tubulin-Different-Phenotype (%): 11%
  Total Cell Count: 535
[8]
  Population Apoptotic (%): 3%
  Population Fragmented Nuclei (%): 24%
  Population Healthy Nuclei (%): 73%
  Population Hoechst High Intensity Objects (%): 4%
  Population Membrane Permeable-Phenotype (%): 7%
  Population Mitochondria Different-Phenotype (%): 2%
  Population Mitotic Cells (%): 96%
  Population Normal (%): 95%
  Population Pyknosed Nuclei (%): 1%
  Population Tubulin-Different-Phenotype (%): 12%
  Total Cell Count: 2851
